Measured values gathered from unrelated publications.
Compare with care: the assays were run in different laboratories. pEC50, pIC50: −log10 of the molar value.

O=c1[nH]c2cc(-c3ccc(Cl)cc3)ccc2c(=O)n1O
inhibition (Human betaherpesvirus 5; viral replication, inhibitor; 10 µM, 7 days): 102%

O=C(NCc1ccc(F)cc1)c1nc(Cl)c2cccnc2c1O
pEC50 (Human betaherpesvirus 5; viral replication, inhibitor; HFF): 5.08

Cc1csc2c(=O)n(O)c(=O)[nH]c12
inhibition (Human betaherpesvirus 5; viral replication, inhibitor; 10 µM, 7 days): 33%

N.N.[Cl][Pt][Cl]
pIC50 (CCD-18Co; cell growth or viability, MTS; 72 h): 4.19

CCN1CCc2c(sc3[nH]c(=O)n(O)c(=O)c23)C1
inhibition (Human betaherpesvirus 5; viral replication, inhibitor; 10 µM, 7 days): -4.8%

CCCCCCC#Cc1cncc(-c2nnc(Sc3ccc([N+](=O)[O-])cc3[N+](=O)[O-])n2C)c1
IC90 (Mycobacterium tuberculosis; microbial growth; ERDMAN): 1.2 µM

Nc1ncnc2c([C@@H]3N[C@H](CO)[C@@H](O)[C@H]3O)c[nH]c12
inhibition (human respiratory syncytial virus; viral replication, inhibitor; MA104; 88.8 µM): 94.2%

COc1ccc2c3c1O[C@H]1C(=O)CC[C@@]4(O)[C@@H](C2)N(C)CC[C@]314
ED50 (thermal pain; rat; intraperitoneal): 2.67 mg/kg

CCCCCCC#Cc1cncc(-c2nnc(SCc3ccc(Cl)cc3)n2C2CC2)c1
IC90 (Mycobacterium tuberculosis; microbial growth; ERDMAN): 7.5 µM

CCN1CC2(CCN(CCc3cc(F)ccc3F)CC2)O[C@H](C)C1=O
ED50 (thermal pain; rat; intraperitoneal): 1.85 mg/kg

O=C(NCc1ccc(Cl)c(Cl)c1)c1nc(Cl)c2cccnc2c1O
pEC50 (Human betaherpesvirus 5; viral replication, inhibitor; HFF): 5.01

CCCCCCC#Cc1cncc(-c2nnc(SCc3ccc(Cl)cc3)n2C)c1
IC90 (Mycobacterium tuberculosis; microbial growth; ERDMAN): 8.1 µM

CCOC(=O)C1=C(N)N(c2ccc(C(=O)OCC)cc2)C(O)=C(C#N)C12C(=O)Nc1ccccc12 (stereo not shown)
viability (HepG2; cell growth or viability, MTT; 100 µM, 24 h): 7.8%
